Calls of active or inactive are those of the source. The rule behind the calls is not given here.
Experiments:
Mus musculus [1] = assay: Antialzheimer activity in 5XFAD mouse assessed as number of plaques per FOV in […] cortex at 75 ppm administered as rodent chow starting from 1.5 months and measured after 5 months by immunolabeling based confocal microscopic analysis (reference value: […] to […]); assay type: functional; details: route po, time 3.5 months, 2555 h
Mus musculus [2] = assay: Antialzheimer activity in 5XFAD mouse assessed as time to locate platform at 1200 ppm administered as rodent chow for 10 to 24 weeks by Morris water maze test (reference value: 6.5 to 60 sec); assay type: functional; details: route po, time 10-24 weeks
In short: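 Morris water maze: a circular pool was filled with opaque water (white paint added), and mice were given four trials per acquisition day. Twenty-four hours after the last acquisition day, the platform was removed for a 60 s probe trial. Mice had been on 1200 ppm PLX5622 or control chow for 10 or 24 weeks from 1.5 months of age.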

[3] = molecular target: Serine/threonine-protein kinase Nek2 (Homo sapiens, UniProt P51955); assay: Inhibition of NEK2 (unknown origin)
Serine/threonine-protein kinase Nek2, sequence (P51955 whole entry): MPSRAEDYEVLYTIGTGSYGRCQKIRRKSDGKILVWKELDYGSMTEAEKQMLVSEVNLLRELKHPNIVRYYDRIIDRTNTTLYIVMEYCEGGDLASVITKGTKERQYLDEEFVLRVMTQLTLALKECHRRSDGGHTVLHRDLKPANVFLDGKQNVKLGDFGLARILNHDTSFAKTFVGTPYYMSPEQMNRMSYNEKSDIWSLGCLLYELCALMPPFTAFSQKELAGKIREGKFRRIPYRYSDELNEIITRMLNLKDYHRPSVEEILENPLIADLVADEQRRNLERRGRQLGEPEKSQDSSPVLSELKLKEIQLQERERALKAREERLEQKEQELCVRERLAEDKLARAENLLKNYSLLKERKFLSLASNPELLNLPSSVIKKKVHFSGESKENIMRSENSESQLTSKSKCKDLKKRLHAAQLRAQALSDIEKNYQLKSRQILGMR

[4] = molecular target: T1, Macrophage colony-stimulating factor 1 receptor (Mus musculus) (UniProt P09581); assay: In vivo inhibition of CSF1R in wildtype mouse assessed as number of GFAP positive cells per FOV at 1200 ppm administered as rodent chow starting from 1.5 months to 4 months followed by compound removal and measured after 1 month by immunolabeling based confocal microscopic analysis (reference value: 1 to 7); assay type: functional; details: route po, time 2.5 months
T1 sequence (whole entry): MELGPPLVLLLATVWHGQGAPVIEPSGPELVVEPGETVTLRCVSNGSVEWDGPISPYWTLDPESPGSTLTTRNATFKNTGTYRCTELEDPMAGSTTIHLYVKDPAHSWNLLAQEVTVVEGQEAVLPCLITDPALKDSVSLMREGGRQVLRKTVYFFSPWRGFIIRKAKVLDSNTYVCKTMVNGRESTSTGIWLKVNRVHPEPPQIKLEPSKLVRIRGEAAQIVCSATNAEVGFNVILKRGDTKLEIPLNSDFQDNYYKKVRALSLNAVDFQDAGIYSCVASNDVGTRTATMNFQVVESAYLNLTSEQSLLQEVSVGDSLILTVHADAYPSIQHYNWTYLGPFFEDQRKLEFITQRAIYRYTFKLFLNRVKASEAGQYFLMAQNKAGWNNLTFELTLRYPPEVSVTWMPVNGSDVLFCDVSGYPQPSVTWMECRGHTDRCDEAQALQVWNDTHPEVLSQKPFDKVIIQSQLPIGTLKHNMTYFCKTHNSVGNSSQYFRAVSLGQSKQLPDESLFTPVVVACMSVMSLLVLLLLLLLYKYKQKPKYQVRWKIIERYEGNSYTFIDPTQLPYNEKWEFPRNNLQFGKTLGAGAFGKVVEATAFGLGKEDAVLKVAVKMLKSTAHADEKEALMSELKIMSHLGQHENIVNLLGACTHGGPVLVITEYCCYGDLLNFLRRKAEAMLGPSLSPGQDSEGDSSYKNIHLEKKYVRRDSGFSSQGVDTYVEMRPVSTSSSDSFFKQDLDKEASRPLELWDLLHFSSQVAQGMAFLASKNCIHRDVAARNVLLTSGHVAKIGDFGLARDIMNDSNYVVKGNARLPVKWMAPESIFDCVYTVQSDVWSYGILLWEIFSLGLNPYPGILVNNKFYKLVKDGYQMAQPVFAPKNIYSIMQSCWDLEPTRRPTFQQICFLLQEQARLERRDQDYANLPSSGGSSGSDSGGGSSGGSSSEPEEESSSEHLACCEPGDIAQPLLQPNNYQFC

[5] = molecular target: T1, Macrophage colony-stimulating factor 1 receptor (Mus musculus); assay: In vivo inhibition of CSF1R in wildtype mouse assessed as number of S100bteta positive cells per FOV in […] cortex at 1200 ppm administered as rodent chow for 10 to 24 weeks by immunolabelling based confocal microscopic analysis (reference value: 296 to 337); assay type: functional; details: route po, time 10-24 weeks
[6] = Effect on Siglech gene expression in 5XFAD mouse hippocampus at 1200 ppm administered as rodent chow starting from 1.5 months and measured after 7 months by RNA-Seq analysis (reference value: 5.386 to 6.928 RPKM); assay type: functional; details: route po, time 5.5 months, 4015 h
[7] = Effect on Rnf217 gene expression in wildtype mouse hippocampus assessed as percent change in Reads Per kilo base per Million mapped reads at 1200 ppm administered as rodent chow starting from 1.5 months and measured after 7 months by RNA-Seq analysis (reference value: 92.169 to 103.245 %); assay type: functional; details: route po, time 5.5 months, 4015 h
[8] = Clearance in monkey at 1.35 mg/kg, iv administered as single dose; assay type: ADME, organism-based, Macaca mulatta; details: rhesus monkey, in vivo
Mus musculus [9] = assay: Antialzheimer activity in 5XFAD mouse assessed as number of Iba1 positive cells per FOV in subiculum at 1200 ppm administered as rodent chow starting from 1.5 months and measured after 7 months by immunolabeling based confocal microscopic analysis (reference value: 1284 to 1582); assay type: functional; details: route po, time 5.5 months, 4015 h
[10] = Effect on Hexb gene expression in wild type mouse cortex at 1200 ppm administered as rodent chow starting from 1.5 months and measured after 7 months by RNA-Seq analysis (reference value: 38.813 to 48.079); assay type: functional; details: route po, time 5.5 months, 4015 h
[11] = molecular target: Serine/threonine-protein kinase MARK1 (Homo sapiens, UniProt Q9P0L2); assay: Inhibition of MARK1 (unknown origin)
Serine/threonine-protein kinase MARK1, sequence (Q9P0L2 whole entry): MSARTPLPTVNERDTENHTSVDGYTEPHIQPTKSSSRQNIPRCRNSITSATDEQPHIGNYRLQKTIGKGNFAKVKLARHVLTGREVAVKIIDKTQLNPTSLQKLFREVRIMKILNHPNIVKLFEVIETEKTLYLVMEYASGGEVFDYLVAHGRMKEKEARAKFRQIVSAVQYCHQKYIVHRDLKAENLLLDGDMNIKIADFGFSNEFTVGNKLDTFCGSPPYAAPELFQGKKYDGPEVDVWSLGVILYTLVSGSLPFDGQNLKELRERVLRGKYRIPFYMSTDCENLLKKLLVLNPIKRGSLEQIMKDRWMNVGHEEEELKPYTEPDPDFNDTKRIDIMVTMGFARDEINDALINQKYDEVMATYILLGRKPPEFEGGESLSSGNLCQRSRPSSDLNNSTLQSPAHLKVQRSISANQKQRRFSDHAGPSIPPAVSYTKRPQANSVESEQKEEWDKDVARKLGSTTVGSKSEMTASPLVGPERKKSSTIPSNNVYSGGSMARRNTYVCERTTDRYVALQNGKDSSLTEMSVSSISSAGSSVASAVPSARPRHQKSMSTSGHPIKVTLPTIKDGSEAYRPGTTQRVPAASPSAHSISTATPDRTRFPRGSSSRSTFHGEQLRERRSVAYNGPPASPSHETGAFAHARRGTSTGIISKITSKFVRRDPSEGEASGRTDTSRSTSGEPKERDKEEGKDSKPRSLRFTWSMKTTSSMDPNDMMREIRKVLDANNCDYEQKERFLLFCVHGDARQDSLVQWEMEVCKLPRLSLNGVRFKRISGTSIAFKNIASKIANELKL

Mus musculus [12] = assay: Prevention of Dlgap1 gene downregulation in 5XFAD mouse hippocampus at 1200 ppm administered as rodent chow starting from 1.5 months and measured after 7 months by Nanostring analysis; assay type: functional, tissue-based; details: route po, time 5.5 months
[13] = molecular target: cGMP-dependent protein kinase 1 (Homo sapiens, UniProt Q13976); assay: Inhibition of PRKG1 (unknown origin)
cGMP-dependent protein kinase 1, sequence (Q13976 whole entry): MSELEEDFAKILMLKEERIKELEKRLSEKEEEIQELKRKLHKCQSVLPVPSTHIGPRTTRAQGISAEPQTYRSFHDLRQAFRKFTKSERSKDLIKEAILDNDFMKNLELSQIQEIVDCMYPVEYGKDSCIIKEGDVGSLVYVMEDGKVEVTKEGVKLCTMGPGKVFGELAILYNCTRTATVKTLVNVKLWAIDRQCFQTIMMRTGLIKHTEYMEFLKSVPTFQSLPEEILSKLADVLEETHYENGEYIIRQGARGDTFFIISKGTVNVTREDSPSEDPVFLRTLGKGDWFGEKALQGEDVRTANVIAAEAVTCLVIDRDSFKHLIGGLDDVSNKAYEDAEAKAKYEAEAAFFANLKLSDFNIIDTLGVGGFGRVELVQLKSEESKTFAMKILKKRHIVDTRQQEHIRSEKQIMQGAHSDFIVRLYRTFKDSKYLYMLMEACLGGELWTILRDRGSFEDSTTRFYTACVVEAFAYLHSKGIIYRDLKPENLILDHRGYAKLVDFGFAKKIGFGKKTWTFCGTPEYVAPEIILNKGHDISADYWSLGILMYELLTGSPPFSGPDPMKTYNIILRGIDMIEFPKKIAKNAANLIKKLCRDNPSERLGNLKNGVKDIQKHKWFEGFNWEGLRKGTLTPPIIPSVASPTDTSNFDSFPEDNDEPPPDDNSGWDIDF

[14] = Toxicity in wildtype mouse assessed as number of open arm entries at 1200 ppm administered as rodent chow for 10 to 24 weeks by Elevated plus maze test (reference value: 7 to 29); details: in vivo, po, time 10-24 weeks
[15] = Effect on Spi1 gene expression in 5XFAD mouse hippocampus at 1200 ppm administered as rodent chow starting from 1.5 months and measured after 7 months by RNA-Seq analysis (reference value: 2.582 to 3.674 RPKM); assay type: functional; details: route po, time 5.5 months, 4015 h
[16] = molecular target: RAC-alpha serine/threonine-protein kinase (Homo sapiens, UniProt P31749); assay: Inhibition of AKT1 (unknown origin)
RAC-alpha serine/threonine-protein kinase, sequence (P31749 whole entry): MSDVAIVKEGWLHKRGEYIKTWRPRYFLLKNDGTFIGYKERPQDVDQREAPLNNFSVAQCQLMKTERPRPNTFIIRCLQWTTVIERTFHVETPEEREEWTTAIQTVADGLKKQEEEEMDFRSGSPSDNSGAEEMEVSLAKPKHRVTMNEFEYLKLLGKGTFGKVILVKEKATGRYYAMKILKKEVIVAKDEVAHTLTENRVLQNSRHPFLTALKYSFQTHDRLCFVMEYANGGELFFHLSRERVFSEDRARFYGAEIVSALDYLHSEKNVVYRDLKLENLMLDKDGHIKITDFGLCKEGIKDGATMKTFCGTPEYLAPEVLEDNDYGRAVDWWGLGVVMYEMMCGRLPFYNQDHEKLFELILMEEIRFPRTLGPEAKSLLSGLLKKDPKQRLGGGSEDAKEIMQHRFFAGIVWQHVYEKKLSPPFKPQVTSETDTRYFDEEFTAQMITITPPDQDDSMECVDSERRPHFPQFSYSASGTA

Mus musculus [17] = assay: Antialzheimer activity in 5XFAD mouse assessed as number of Thio-S positive plaques per FOV in […] cortex at 1200 ppm administered as rodent chow starting from 1.5 months and measured after 4 months by Thio-S staining based confocal microscopic analysis (reference value: 63 to 124); assay type: functional; details: route po, time 2.5 months, 1825 h
[18] = molecular target: Homeodomain-interacting protein kinase 1 (Homo sapiens, UniProt Q86Z02); assay: Inhibition of HIPK1 (unknown origin)
Homeodomain-interacting protein kinase 1, sequence (Q86Z02 whole entry): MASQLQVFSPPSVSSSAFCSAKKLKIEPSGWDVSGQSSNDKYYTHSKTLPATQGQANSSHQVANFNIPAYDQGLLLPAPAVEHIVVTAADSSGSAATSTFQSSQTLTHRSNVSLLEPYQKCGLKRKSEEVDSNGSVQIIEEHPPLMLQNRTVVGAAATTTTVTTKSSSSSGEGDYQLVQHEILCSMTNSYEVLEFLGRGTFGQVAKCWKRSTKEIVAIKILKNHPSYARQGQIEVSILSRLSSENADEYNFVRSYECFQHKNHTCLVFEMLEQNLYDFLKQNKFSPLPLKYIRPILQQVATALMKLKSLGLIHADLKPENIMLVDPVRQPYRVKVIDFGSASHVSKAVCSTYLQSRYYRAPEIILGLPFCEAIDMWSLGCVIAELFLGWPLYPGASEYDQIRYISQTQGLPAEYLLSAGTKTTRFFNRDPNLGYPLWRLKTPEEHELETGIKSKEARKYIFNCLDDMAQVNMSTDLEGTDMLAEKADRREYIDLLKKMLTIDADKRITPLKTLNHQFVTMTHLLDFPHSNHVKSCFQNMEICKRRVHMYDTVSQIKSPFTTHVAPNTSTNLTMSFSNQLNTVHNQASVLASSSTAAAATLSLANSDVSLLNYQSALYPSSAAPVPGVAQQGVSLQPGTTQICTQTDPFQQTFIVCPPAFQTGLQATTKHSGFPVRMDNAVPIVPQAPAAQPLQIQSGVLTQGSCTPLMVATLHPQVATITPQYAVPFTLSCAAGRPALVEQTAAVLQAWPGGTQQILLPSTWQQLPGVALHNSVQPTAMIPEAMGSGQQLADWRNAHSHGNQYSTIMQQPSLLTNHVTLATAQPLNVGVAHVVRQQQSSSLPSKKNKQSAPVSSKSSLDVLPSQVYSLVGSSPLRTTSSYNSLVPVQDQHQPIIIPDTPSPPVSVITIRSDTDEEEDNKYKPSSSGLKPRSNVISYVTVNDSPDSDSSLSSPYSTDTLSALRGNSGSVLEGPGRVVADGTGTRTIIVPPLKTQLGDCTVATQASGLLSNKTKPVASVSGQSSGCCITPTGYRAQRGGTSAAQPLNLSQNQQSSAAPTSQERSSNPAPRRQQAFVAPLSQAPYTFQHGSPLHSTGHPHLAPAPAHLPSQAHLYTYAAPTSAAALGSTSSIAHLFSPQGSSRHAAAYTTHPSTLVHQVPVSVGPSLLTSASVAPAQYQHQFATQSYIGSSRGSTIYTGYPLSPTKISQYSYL

Mus musculus [19] = assay: Antialzheimer activity in 5XFAD mouse assessed as number of pyroglutamate-3-modified positive plaques per FOV in cortex at 1200 ppm administered as rodent chow starting from 1.5 months and measured after 7 months by Thio-S staining based confocal microscopic analysis (reference value: 14 to 34); assay type: functional; details: route po, time 5.5 months, 4015 h
[20] = molecular target: BDNF/NT-3 growth factors receptor (Homo sapiens, UniProt Q16620); assay: Inhibition of NTRK2 (unknown origin)
BDNF/NT-3 growth factors receptor, sequence (Q16620 whole entry): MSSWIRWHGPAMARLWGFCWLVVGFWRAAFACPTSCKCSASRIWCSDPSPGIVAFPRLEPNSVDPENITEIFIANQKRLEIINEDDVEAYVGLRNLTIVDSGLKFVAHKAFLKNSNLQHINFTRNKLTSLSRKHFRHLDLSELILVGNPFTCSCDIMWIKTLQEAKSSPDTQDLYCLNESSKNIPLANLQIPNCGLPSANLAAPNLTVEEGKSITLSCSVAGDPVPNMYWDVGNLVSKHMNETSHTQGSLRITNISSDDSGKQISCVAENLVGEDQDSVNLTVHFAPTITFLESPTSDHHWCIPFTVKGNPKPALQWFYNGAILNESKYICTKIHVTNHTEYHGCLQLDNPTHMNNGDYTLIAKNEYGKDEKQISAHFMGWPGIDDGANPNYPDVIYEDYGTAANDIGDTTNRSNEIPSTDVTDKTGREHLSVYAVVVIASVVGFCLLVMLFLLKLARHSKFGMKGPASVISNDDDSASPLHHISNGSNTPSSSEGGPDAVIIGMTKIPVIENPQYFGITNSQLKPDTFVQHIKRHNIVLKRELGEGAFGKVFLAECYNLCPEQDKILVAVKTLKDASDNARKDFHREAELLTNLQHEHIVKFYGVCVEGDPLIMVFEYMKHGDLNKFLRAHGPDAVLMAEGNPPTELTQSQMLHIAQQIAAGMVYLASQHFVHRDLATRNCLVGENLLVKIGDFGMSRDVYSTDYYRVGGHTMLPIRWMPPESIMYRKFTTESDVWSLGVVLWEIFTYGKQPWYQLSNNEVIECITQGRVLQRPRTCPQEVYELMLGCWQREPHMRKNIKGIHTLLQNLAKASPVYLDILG

[21] = Toxicity in wildtype mouse assessed as number of platform entry at 1200 ppm administered as rodent chow for 10 to 24 weeks by Morris water maze test (reference value: 0 to 5); details: in vivo, po, time 10-24 weeks

## FC(F)(F)c1ccc(CNc2ccc(Cc3c[nH]c4ncc(Cl)cc34)cn2)cn1 [PEXIDARTINIB]
Mus musculus [1]
  Activity: 34

## COc1ncc(F)cc1CNc1ccc(Cc2c[nH]c3ncc(C)cc23)c(F)n1 [PLX-5622]
Mus musculus [2]
  Time: 9.2 s
[3]
  IC50: > 1000 nM
[4]
  Activity: 3
[5]
  Activity: 269
[6]
  Activity: 0.195 RPKM
[7]
  Activity: 69.868%
[8]
  clearance: 11 mL/min/kg
Mus musculus [9]
  Activity: 25
[10]
  Activity: 8.715 RPKM
[11]
  IC50: > 1000 nM
Mus musculus [12]
  Activity: Active
[13]
  IC50: > 1000 nM
[14]
  Activity: 6
[15]
  Activity: 0.292 RPKM
[16]
  IC50: > 1000 nM
Mus musculus [17]
  Activity: 13
[18]
  IC50: > 1000 nM
Mus musculus [19]
  Activity: 0
[20]
  IC50: > 1000 nM
[21]
  Activity: 1

— ChEMBL document CHEMBL5649170, “Sustained microglial depletion with CSF1R inhibitor impairs parenchymal plaque development in an Alzheimer's disease model” (Nat Commun, 2019)
